Here are results for 28 compounds from ChEMBL document CHEMBL1155945, “Discovery of 2-chloro-N-(4-methoxyphenyl)-N-methylquinazolin-4-amine (EP128265, MPI-0441138) as a potent inducer of apoptosis with high in vivo activity” (J Med Chem, 2008).

The source made the active and inactive calls. The calls are words filed in the database; no cut-off is given here.

The test system of data set [1] is T47D. As to the kind of experiment: Induction of apoptosis in human T47D cells assessed as caspase 3 activation after 24 hrs. In kind it is functional, cell-based. In outline:
(§1)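 A live-cell, high-throughput caspase-3 activator assay was used, with fluorescent caspase-3 substrates in intact cells. EC50 values for caspase activation are the mean ± SEM of three or more experiments.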

Data set [2] has as its system HCT-116. In words: Induction of apoptosis in human HCT116 cells assessed as caspase 3 activation after 24 hrs. In kind it is functional, cell-based. The settings on record: HCT-116, 24 h. In outline:
as §1

Data set [3] is described as follows: Inhibition of tubulin polymerization.
Data set [4] concerns T47D. As to the kind of experiment: Growth inhibition of human T47D cells after 48 hrs by CellTiter-Glo assay. It counts as functional. The method, boiled down: (§2)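 Cells were exposed continuously to the compound for 48 h at 37 °C. CellTiter-Glo reagent was then added and the samples mixed by agitation. After 10-15 min at room temperature, luminescence was read. GI50 was taken as 50% inhibition of cell proliferation. Values are the mean ± SEM of three experiments.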
Background: Cellular ATP, detected with luciferase, serves as a proxy for viable cell number.

Data set [5] has as its system HCT-116. As to the kind of experiment: Growth inhibition of human HCT116 cells after 48 hrs by CellTiter-Glo assay. In kind it is functional. Particulars: HCT-116, 48 h. The method, boiled down:
as §2

Data set [6] deals with P388. In words: Cytotoxicity against mouse P388 cells. In kind it is functional, cell-based. In outline:
(§3)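 Cytotoxicity IC50 was measured in parental P388 cells and in the P388/ADR line, which overexpresses the ABC transporter Pgp-1 (MDR-1). Values are the mean ± SEM of three experiments.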

Data set [7] concerns P388. In words: Cytotoxicity against adriamycin-resistant mouse P388 cells expressing p-glycoprotein. It counts as functional, cell-based. In outline:
as §3

The subject of another data set is PC-3. In words: Antitumor activity in human PC3 cells xenografted crl:Nu/Nu-nuBR mouse assessed as tumor growth inhibition at 10 mg/kg, iv administered once weekly for 2 weeks. It counts as functional, organism-based. Further details: dose 10 mg/kg. A general note: A xenograft is tissue or cells of one species grown in another, often human tumour cells in immunodeficient mice.

Data set [8] can be described thus: Toxicity in human MX1 cells xenografted crl:Nu/Nu-nuBR mouse. In kind it is organism-based. The settings on record: in vivo. In outline: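 MX-1 human breast tumour xenograft in mice; dosed intravenously once weekly at several dose levels […]. Tolerability was judged by maximum body weight decrease, alongside tumour growth measurement.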
The test system of data set [9] is MX1. As to the kind of experiment: Antitumor activity in human MX1 cells xenografted crl:Nu/Nu-nuBR mouse assessed as tumor growth inhibition at 2.5 mg/kg, iv administered once a day for 5 days for 2 weeks. In kind it is functional.
The nature of data set [10]: Displacement of fluorescent labeled colchicine from tubulin at 50 uM.
The test system of data set [11] is Mus musculus. As to the kind of experiment: AUC in C57BL/6 mouse plasma at 2.5 mg/kg, iv. It counts as ADME, organism-based. Further details: dose 2.5 mg/kg, route intravenous. The settings on record: in vivo.
The test system of data set [12] is Mus musculus. In words: AUC in C57BL/6 mouse brain at 2.5 mg/kg, iv. It counts as ADME, organism-based. Further details: dose 2.5 mg/kg, route intravenous. Particulars: in vivo.
For data set [13], the system named is MX1. As to the kind of experiment: Antitumor activity in human MX1 cells xenografted crl:Nu/Nu-nuBR mouse assessed as tumor growth inhibition at 10 mg/kg, iv administered once weekly for 2 weeks. In kind it is functional. The settings on record: MX1, 336 h.
Data set [14] deals with Mus musculus. In words: Toxicity in human MX1 cells xenografted crl:Nu/Nu-nuBR mouse assessed as decrease in body weight at 10 mg/kg, iv administered once weekly for 2 weeks. In kind it is organism-based. Also noted: dose 10 mg/kg, route intravenous; scale not given: the % may be the effect or the level left. Particulars: in vivo, 336 h.
The nature of data set [15]: Therapeutic index, ratio of MTD for human MX1 cells xenografted crl:Nu/Nu-nuBR mouse to tumor growth inhibition in human MX1 cells xenografted crl:Nu/Nu-nuBR mouse. The settings on record: in vivo.

In the case of `COc1ccc(N(C)c2ncnc3ccccc23)cc1`, the results for the EC50 in the data set on T47D [1] and in the data set on HCT-116 [2] were 6 nM and 8 nM, respectively.

For `CCOc1ccc(N(C)c2nc(Cl)nc3ccccc23)cc1`, the EC50 with T47D [1] and in the data set on HCT-116 [2] was 5 nM in each case.

Take `COc1cccc(N(C)c2nc(Cl)nc3ccccc23)c1OC`: the EC50 (commonly the concentration needed to bring the measured effect to its halfway point) in the data set on T47D [1] was 680 nM; with HCT-116 [2], 1110 nM.

As to `CN(c1ccc([N+](=O)[O-])cc1)c1nc(Cl)nc2ccccc12`, the EC50 was found to be 770 nM in the data set on T47D [1] and 1400 nM in the data set with HCT-116 [2].

In the case of `COc1ccc(N(C)c2nc(Cl)nc3ccccc23)cc1OC`, the results for the EC50 in the data set on T47D [1] and with HCT-116 [2] were 9 nM and 15 nM, respectively.

Turning to `COc1ccc(Nc2nc(Cl)nc3ccccc23)cc1`, the EC50 in the data set on T47D [1] and in the data set with HCT-116 [2] was > 10000 nM each time.

On to `CN(c1ccc(O)cc1)c1nc(Cl)nc2ccccc12`, for which the results for the EC50 with T47D [1] and with HCT-116 [2] were 85 nM and 120 nM, respectively.

On to `COc1ccc(N(C)c2nc(Cl)nc3cc(OC)c(OC)cc23)cc1`, for which the EC50 is 590 nM in the data set with T47D [1] and 970 nM in the data set with HCT-116 [2].

Take `COc1ccc(CN(C)c2nc(Cl)nc3ccccc23)cc1`: the EC50 with T47D [1] came out at 68 nM; in the data set on HCT-116 [2], 120 nM.

Regarding `COc1ccc(N(C)c2nc(Cl)nc3cc(Cl)ccc23)cc1`, the results for the EC50 with T47D [1] and in the data set with HCT-116 [2] were 300 nM and 350 nM, respectively.

As for `CN(c1ccc(Oc2ccccc2)cc1)c1nc(Cl)nc2ccccc12`, the EC50 in the data set with T47D [1] and in the data set with HCT-116 [2] was > 10000 nM each time.

As for `COc1ccc(N(C)c2nc(Cl)nc3ccc(Cl)cc23)cc1`, the EC50 in the data set with T47D [1] worked out at 10 nM; in the data set on HCT-116 [2], 13 nM.

In the case of `COc1ccccc1N(C)c1nc(Cl)nc2ccccc12`, the EC50 was 4440 nM in the data set on T47D [1] and > 10000 nM in the data set with HCT-116 [2].

For `CCN(c1ccc(OC)cc1)c1nc(Cl)nc2ccccc12`, the EC50 in the data set on T47D [1] stood at 39 nM; with HCT-116 [2], 49 nM.

As for `COc1ccc(Oc2ncnc3ccccc23)cc1`, the EC50 in the data set with T47D [1] and in the data set with HCT-116 [2] was > 10000 nM in each case.

Regarding `COc1cc2c(c(OC)c1OC)-c1ccc(OC)c(=O)cc1[C@@H](NC(C)=O)CC2` [COLCHICINE], the IC50 (usually the midpoint of a concentration-inhibition curve) in data set [3] was determined as 500 nM.

Consider `COc1ccc(N(C)c2nc(NC/C=C(\C)CCC=C(C)C)nc3ccccc23)cc1`, for which the GI50 (usually the concentration giving 50% growth inhibition) in the data set on T47D [4] turned out to be 850 nM; with HCT-116 [5], 350 nM.

Consider `COc1cccc(N(C)c2nc(Cl)nc3ccccc23)c1`, for which the EC50 was found to be 25 nM with T47D [1] and 31 nM with HCT-116 [2].

On to `CN(c1ccc2c(c1)OCO2)c1nc(Cl)nc2ccccc12`, for which the EC50 with T47D [1] worked out at 31 nM; with HCT-116 [2], 65 nM.

Take `CC(=O)O[C@@]12CO[C@@H]1C[C@H](O)[C@@]1(C)C(=O)[C@H](O)C3=C(C)[C@@H](OC(=O)[C@H](O)[C@@H](NC(=O)OC(C)(C)C)c4ccccc4)C[C@@](O)([C@@H](OC(=O)c4ccccc4)[C@H]21)C3(C)C` [DOCETAXEL]: the IC50 with P388 [6] was 2 nM; with P388 [7], 277 nM.

In the case of `CN(c1ccccc1)c1nc(Cl)nc2ccccc12`, the EC50 in the data set with T47D [1] came out at 210 nM; with HCT-116 [2], 300 nM.

With `CN(c1ccc(OC(F)(F)F)cc1)c1nc(Cl)nc2ccccc12`, the EC50 with T47D [1] was 49 nM; with HCT-116 [2], 59 nM.

For `CC[C@]1(O)C[C@@H]2CN(CCc3c([nH]c4ccccc34)[C@@](C(=O)OC)(c3cc4c(cc3OC)N(C)[C@H]3[C@@](O)(C(=O)OC)[C@H](OC(C)=O)[C@]5(CC)C=CCN6CC[C@]43[C@@H]65)C2)C1` [VINBLASTINE], the IC50 in the data set on P388 [6] stood at 0.6 nM; in the data set on P388 [7] it was 27 nM.

Consider `COc1ccc(N(C)c2nc(Cl)nc3ccccc23)cc1`, for which the result (in the data set on PC-3; in data set [10]) was Active. Moreover, in data set [8], the MTD is 25 mg/kg. The inhibition in vivo (usually the share of the control response that was lost under treatment) at 2.5 mg/kg with MX1 [9] worked out at 90%. In addition, the values for the IC50 (in the data set with P388 [6]; in data set [3]; in the data set with P388 [7]) were 2.1 nM, < 400 nM and 2.2 nM, respectively. Further, the GI50 in the data set on T47D [4] came out at 1 nM; with HCT-116 [5], 2 nM. Besides, the AUC in the data set with Mus musculus [11] was found to be 669 ng/mL; in the data set on Mus musculus [12], 20563 ng/mL. In the data set on MX1 [13], the inhibition in vivo at 10 mg/kg is > 95%. Further, the Activity with Mus musculus [14] was < 10%. Further, the selectivity ratio in data set [15] is 2.5.

Regarding `CN(c1ccc(Cl)cc1)c1nc(Cl)nc2ccccc12`, the 50% effective concentration (EC50) in the data set on T47D [1] is 68 nM; in the data set with HCT-116 [2], 72 nM.

In the case of `Cc1ccc(N(C)c2nc(Cl)nc3ccccc23)cc1`, the EC50 with T47D [1] turned out to be 15 nM; in the data set with HCT-116 [2], 21 nM.

As for `COc1ccc(N(C)c2nc(Cl)nc3ccccc23)cn1`, the EC50 with T47D [1] was determined as 17 nM; with HCT-116 [2], 29 nM. Moreover, the GI50 was found to be 37 nM with T47D [4] and 40 nM in the data set with HCT-116 [5].

`COc1ccc(Nc2nc(Cl)nc3cc(OC)c(OC)cc23)cc1`: the EC50 in the data set with T47D [1] and in the data set on HCT-116 [2] was > 10000 nM in each case.
